This note sets out measurements from ChEMBL document CHEMBL5108041, “Identification and validation of novel microtubule suppressors with an imidazopyridine scaffold through structure-based virtual screening and docking” (RSC Med Chem, 2022).

Calls of active or inactive are those of the source. No cut-off for these calls is given here.

Data set [1] concerns MCF7. Briefly: Cell cycle arrest in human MCF7 assessed as accumulation at S phase at 6 uM incubated for 24 hrs by propidium iodide staining flow cytometry. The format is functional. In outline: (§1)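 MCF-7 cells exposed to 6 μM for 24 h, DMSO vehicle control. Cells harvested, fixed in 70% ethanol on ice 15 min, then stained 1 h at room temperature with PI solution containing 0.1 mg mL⁻¹ RNaseA and 0.05% Triton X-100. DNA content read by flow cytometry; percentage of cells in each phase.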

In data set [2] the target is T1, Tubulin (Sus scrofa) (UniProt P02554+P02550). Briefly: Inhibition of porcine Tubulin polymerization assessed as decrease in AUC by measuring fluorescence at 15 uM incubated for 1 hr by fluorescence microscopy. Format: protein assay. In outline: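 Porcine tubulin at 2 mg ml⁻¹ in 80 mM PIPES, 2 mM MgCl₂, 0.5 mM EGTA pH 6.9, with 10 μM fluorescent reporter, 1 mM GTP and 15% glycerol, in a pre-warmed plate. […] Fluorescence (ex 360, em 450 nm) read once per min for 60 min at 37 °C. Area under the curve scored against the untreated control, taken as 100%.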

For data set [3], the system named is MDA-MB-231. Briefly: Antiproliferative activity against human MDA-MB-231 cells assessed as cell growth inhibition at 10 uM incubated for 48 hr by MTT assay. The format is functional. In outline:
(§2)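 Cells in RPMI with 10% FBS, 1% pen/strep at 37 °C, 5% CO2. […] MTT 0.5 mg ml⁻¹ for 2 h, formazan dissolved in DMSO, A570; viability = OD treated/OD control × 100. Triplicate.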

The subject of data set [4] is MCF7. Briefly: Induction of apoptosis in human MCF7 cells assessed as necrotic cells at 6 uM incubated for 24 hrs by Annexin V-FITC/propidium iodide staining based flow cytometry (reference value: 0.76 %). Format: functional.
Data set [5] deals with MCF7. Briefly: Antiproliferative activity against human MCF7 cells assessed as cell growth inhibition at 10 uM incubated for 48 hr by MTT assay. The format is functional. In short, it runs like this: as §2
Background: Tetrazolium dyes change colour on reduction, which living cells bring about.

In data set [6] the test system is MCF7. The data set can be described thus: Induction of apoptosis in human MCF7 cells assessed as early apoptotic cells at 6 uM incubated for 24 hrs by Annexin V-FITC/propidium iodide staining based flow cytometry (reference value: 0.55 %). Format: functional. (Flow cytometry measures light scatter and fluorescence of single cells or particles in a stream.)
In data set [7] the test system is MCF7. The data set can be described thus: Cell cycle arrest in human MCF7 assessed as accumulation at pre G phase at 6 uM incubated for 24 hrs by propidium iodide staining flow cytometry. The format is functional. In short, it runs like this:
as §1

Data set [8] deals with MCF7. The data set can be described thus: Cell cycle arrest in human MCF7 assessed as accumulation at G2/M phase at 6 uM incubated for 24 hrs by propidium iodide staining flow cytometry. Format: functional. In short, it runs like this:
as §1

The test system of data set [9] is MCF7. Briefly: Induction of apoptosis in human MCF7 cells assessed as late apoptotic cells at 6 uM incubated for 24 hrs by Annexin V-FITC/propidium iodide staining based flow cytometry (reference value: 0.17 %). Format: functional.
The test system of data set [10] is A549. Briefly: Antiproliferative activity against human A549 cells assessed as cell growth inhibition at 10 uM incubated for 48 hr by MTT assay. Format: functional. In outline: as §2
The subject of data set [11] is MCF7. Briefly: Induction of apoptosis in human MCF7 cells assessed as Bcl-2 level at 6 uM incubated for 24 hrs by ELISA. Format: functional. In outline: (§3)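 MCF-7 in RPMI1640 with 10% FBS, exposed to 6 μM for 24 h, lysed in cell extraction buffer, lysate diluted in standard diluent; Bax (pg ml⁻¹) and Bcl2 (ng ml⁻¹) measured by ELISA. Mean of three replicates ± SD.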

Data set [12] deals with MCF7. The data set can be described thus: Cell cycle arrest in human MCF7 assessed as accumulation at G1 phase at 6 uM incubated for 24 hrs by propidium iodide staining flow cytometry. Format: functional. In short, it runs like this:
as §1

Data set [13] deals with MCF7. Briefly: Induction of apoptosis in human MCF7 cells assessed as Caspase-9 level at 6 uM incubated for 24 hrs by ELISA. Format: functional. In outline: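 MCF-7 cells incubated with or without 6 μM for 24 h, washed in PBS, lysed; caspase-9 in lysates quantified by ELISA kit (ng ml⁻¹). Mean of three replicates ± SD.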
Background: In an ELISA, binding on a coated surface is turned into a signal by an enzyme label.

Data set [14] in a line: Antiproliferative activity against human F180 cells assessed as cell growth inhibition at 10 uM incubated for 48 hr by MTT assay. The format is toxicity, cell-based. The settings on record: f180, 48 h. In short, it runs like this:
as §2

For data set [15], the system named is MCF7. Briefly: Induction of apoptosis in human MCF7 cells assessed as Bax level at 6 uM incubated for 24 hrs by ELISA. Format: functional. In outline: as §3
The next data set deals with Tubulin. The data set can be described thus: Inhibition of tubulin polymerization in human MCF7 cells by ELISA. The format is cell-based.
The target in data set [16] is T1, Tubulin (Sus scrofa). Briefly: Inhibition of porcine Tubulin polymerization assessed as increase in AUC by measuring fluorescence at 15 uM incubated for 1 hr by fluorescence microscopy. The format is protein assay.
The subject of data set [17] is MCF7. Briefly: Antiproliferative activity against human MCF7 cells assessed as cell growth inhibition incubated for 48 hr by MTT assay. As to conditions: MCF7, 48 h.
Data set [18] addresses T2, Tubulin (Homo sapiens) (UniProt P68371+Q9H4B7+P0DPH7+P68366+Q13509+Q71U36+P04350+Q3ZCM7+P07437+P68363+Q9BQE3+Q6PEY2+Q13885+Q9BVA1+Q9BUF5). The data set can be described thus: Inhibition of tubulin polymerization in human A549 cells assessed as inhibition of microtubule spindle formation with irregular morphology at 9 uM incubated for 24 hrs by immunofluorescence assay. Format: cell-based. In short, it runs like this: (§4)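 Fixed in 3.7% paraformaldehyde, permeabilised with 0.1% Triton X-100, blocked with 1% BSA 1 h, anti-β-tubulin mouse mAb overnight at 4 °C, Alexa Fluor 488 secondary, DAPI; fluorescence microscopy.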

Data set [19] deals with A549. Briefly: Antiproliferative activity against human A549 cells assessed as cell growth inhibition incubated for 48 hr by MTT assay. The settings on record: A549, 48 h.
In data set [20] the test system is MDA-MB-231. Briefly: Antiproliferative activity against human MDA-MB-231 cells assessed as cell growth inhibition incubated for 48 hr by MTT assay. The format is functional, cell-based. In outline: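 MTT titration: cells seeded 1×10^4/well for 24 h, then treated 48 h at 37 °C, 5% CO2 with 2.5, 5, 10, 20 μM. MTT 0.5 mg ml⁻¹ for 2 h, formazan in DMSO read at 570 nm; viability relative to 0.1% DMSO control. IC50 is the mean of three replicate experiments ± SD.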

The target of data set [21] is T2, Tubulin (Homo sapiens). The data set can be described thus: Inhibition of tubulin polymerization in human A549 cells assessed as inhibition of microtubule spindle formation with irregular morphology at 13 uM incubated for 24 hrs by immunofluorescence assay. The format is cell-based. In outline:
as §4

Where [22] appears, read: Homo sapiens, MDA-MB-231, 48 h, read-out: IC50.

T1 sequence (P02550 whole entry, looked up): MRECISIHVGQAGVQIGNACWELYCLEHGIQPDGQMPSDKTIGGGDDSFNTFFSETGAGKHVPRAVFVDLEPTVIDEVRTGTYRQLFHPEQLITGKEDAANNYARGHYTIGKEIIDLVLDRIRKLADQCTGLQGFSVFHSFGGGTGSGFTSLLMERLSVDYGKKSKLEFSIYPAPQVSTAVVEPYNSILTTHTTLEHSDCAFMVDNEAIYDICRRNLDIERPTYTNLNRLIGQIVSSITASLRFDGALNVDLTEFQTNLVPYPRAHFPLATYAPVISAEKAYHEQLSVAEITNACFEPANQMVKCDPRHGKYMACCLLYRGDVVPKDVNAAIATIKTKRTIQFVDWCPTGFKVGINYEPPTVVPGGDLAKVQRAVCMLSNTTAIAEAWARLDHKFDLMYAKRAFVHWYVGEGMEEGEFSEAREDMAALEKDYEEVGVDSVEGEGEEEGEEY
T1 sequence (P02554 whole entry, looked up): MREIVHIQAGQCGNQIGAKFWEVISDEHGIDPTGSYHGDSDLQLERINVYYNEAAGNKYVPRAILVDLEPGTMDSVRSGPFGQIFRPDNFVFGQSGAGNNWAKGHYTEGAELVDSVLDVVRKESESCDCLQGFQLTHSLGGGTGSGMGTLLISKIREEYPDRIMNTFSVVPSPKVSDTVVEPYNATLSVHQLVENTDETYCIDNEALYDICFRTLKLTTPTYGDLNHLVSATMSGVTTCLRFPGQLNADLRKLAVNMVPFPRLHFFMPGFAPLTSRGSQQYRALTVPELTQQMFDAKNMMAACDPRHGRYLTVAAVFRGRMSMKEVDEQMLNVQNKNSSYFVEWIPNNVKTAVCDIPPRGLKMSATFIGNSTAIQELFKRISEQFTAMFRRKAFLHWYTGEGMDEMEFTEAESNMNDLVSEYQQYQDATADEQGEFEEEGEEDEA

In general, inhibition refers to the share of the control response that was lost under treatment. Regarding `COc1ccc(C2CC(O)=Nc3c2ncn3-c2cccc(C(F)(F)F)c2)cc1O` (stereo not given), the Activity with MCF7 [1] amounted to 42.71%; in the data set with MCF7 [4], 7.11%; in the data set with MCF7 [6] it was 5.96%; in the data set with MCF7 [7] it was 1.48%; in the data set with MCF7 [8], 3.38%; in the data set on MCF7 [9], 14.29%. Besides, the Activity with MCF7 [11] was 2.1 ng/mL; with MCF7 [12] it was 53.91%; with MCF7 [13], 13.7 ng/mL; in [14], “Toxic”; with MCF7 [15], 207.6 pg/mL. Further, the inhibition result at Tubulin (Sus scrofa) [2] was “Active”. The inhibition at 10 µM with MDA-MB-231 [3] amounted to 60%; with MCF7 [5], 50%; in the data set on A549 [10], 40%.

Broadly, the IC50 is the concentration that gives 50% inhibition. Turning to `COc1ccc(C(=O)c2cn(CC(=O)Nc3ccc(F)cc3)c3cc(OC)c(OC)cc3c2=O)cc1`, the inhibition at 10 µM in the data set on MDA-MB-231 [3], with MCF7 [5] and in the data set with A549 [10] was 50% throughout. For the same compound, the IC50 came to 12.8 µM at Tubulin, 11 µM with MCF7 [17], 9.4 µM with A549 [19] and 19.5 µM with MDA-MB-231 [20] (setting [22]). Further, the inhibition result on Tubulin (Sus scrofa) [16] and on Tubulin (Homo sapiens) [18] was “Active” each time. Also, in data set [14], the Activity result was “Toxic”.

Turning to `CC(=O)O[C@H]1C(=O)[C@@]2(C)[C@H]([C@H](OC(=O)c3ccccc3)[C@]3(O)C[C@H](OC(=O)[C@H](O)[C@@H](NC(=O)c4ccccc4)c4ccccc4)C(C)=C1C3(C)C)[C@]1(OC(C)=O)CO[C@@H]1C[C@@H]2O` [PACLITAXEL], the IC50 came to 0.0061 µM with MCF7 [17], 0.015 µM in the data set on A549 [19] and 0.0193 µM in the data set with MDA-MB-231 [20] (setting [22]).

Take `COc1cc2c(=O)c(C(=O)c3ccc(F)cc3)cn(CC(=O)Nc3ccc(F)c(F)c3)c2cc1OC`: the inhibition at 10 µM in the data set with MDA-MB-231 [3] came out at 80%; in the data set on MCF7 [5], 50%; in the data set on A549 [10] it was 20%. Moreover, the IC50 at Tubulin was 13.1 µM; in the data set with MCF7 [17] it was 12 µM; in the data set with A549 [19], 13.2 µM; in the data set on MDA-MB-231 [20] (time 48 hrs), 14.1 µM. Also, the inhibition entry on Tubulin (Sus scrofa) [16] and at Tubulin (Homo sapiens) [21] was “Active” each time. For the same compound, the Activity result in [14] was “Toxic”.

As to `CCOc1ccc(C2C3=C(CCCC3=O)Nc3c2c(C)nn3-c2nc(C)cc(C)n2)cc1OC` (stereo not given), the inhibition at 10 µM in the data set on MDA-MB-231 [3], in the data set with MCF7 [5] and with A549 [10] was 40% in each case. The IC50 was 23.2 µM in the data set on MCF7 [17], more than 20 µM with A549 [19] and more than 23 µM with MDA-MB-231 [20] (setting [22]). The Activity result in [14] is recorded as “Toxic”.
